# From ChEMBL document CHEMBL5042523, “Novel Macrocyclic Peptidomimetics Targeting the Polo-Box Domain of Polo-Like Kinase 1” (J Med Chem, 2022)
# Active and inactive are the calls of the source. The calls are words filed in the database; no cut-off is given here. Where a SMILES comes first, the peptide text is derived from it. [ ]: non-standard residue; d: D form. pT = C[C@@H](OP(=O)(O)O)[C@H](N)C(=O)O
# Columns and labels:
# [1] = biological target: Serine/threonine-protein kinase PLK2 (Homo sapiens) (UniProt Q9NYY3); experiment: Binding affinity to PlK2-PBD (unknown origin) using 5-carboxyfluorescein-Ahx-GPMQTS-pT-PKNG as substrate measured after 30 min by fluorescence polarization assay
# Serine/threonine-protein kinase PLK2 (Homo sapiens), sequence (Q9NYY3 whole entry, looked up): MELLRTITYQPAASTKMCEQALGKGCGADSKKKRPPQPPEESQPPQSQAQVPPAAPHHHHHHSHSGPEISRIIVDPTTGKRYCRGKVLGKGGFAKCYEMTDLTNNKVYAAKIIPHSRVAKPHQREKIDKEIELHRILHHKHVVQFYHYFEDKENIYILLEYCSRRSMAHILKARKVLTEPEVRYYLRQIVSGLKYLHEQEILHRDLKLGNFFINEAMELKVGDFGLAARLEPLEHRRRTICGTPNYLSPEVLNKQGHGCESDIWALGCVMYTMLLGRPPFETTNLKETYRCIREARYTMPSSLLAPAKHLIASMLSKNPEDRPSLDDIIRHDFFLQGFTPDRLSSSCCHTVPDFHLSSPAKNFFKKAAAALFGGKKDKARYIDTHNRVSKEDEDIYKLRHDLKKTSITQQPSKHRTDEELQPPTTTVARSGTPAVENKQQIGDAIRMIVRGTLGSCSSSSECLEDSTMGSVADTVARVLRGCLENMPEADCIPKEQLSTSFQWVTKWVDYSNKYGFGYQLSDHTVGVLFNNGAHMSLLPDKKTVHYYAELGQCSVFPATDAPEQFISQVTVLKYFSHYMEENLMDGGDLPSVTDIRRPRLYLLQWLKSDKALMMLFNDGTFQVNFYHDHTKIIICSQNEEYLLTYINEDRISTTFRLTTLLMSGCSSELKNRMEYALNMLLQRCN
# In short: (§1)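 Competitive fluorescence polarization. E. coli-purified PBD used at its EC85 with 10 nM (final) 5-carboxyfluorescein-labelled phosphopeptide: GPMQTS-pT-PKNG probe for Plk2, GPLATS-pT-PKNG probe for Plk3. Buffer was 10 mM Tris-Cl pH 8.0, 1 mM EDTA, 50 mM NaCl, 0.01% NP-40, with test peptide over a concentration range. Polarization read 30 min after mixing. Three independent experiments.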
# [2] = biological target: Serine/threonine-protein kinase PLK3 (Homo sapiens) (UniProt Q9H4B4); experiment: Binding affinity to PlK3-PBD (unknown origin) using 5-carboxyfluorescein-Ahx-GPLATS-pT-PKNG as substrate measured after 30 min by fluorescence polarization assay; in short: as §1
# Serine/threonine-protein kinase PLK3 (Homo sapiens), sequence (Q9H4B4 whole entry, looked up): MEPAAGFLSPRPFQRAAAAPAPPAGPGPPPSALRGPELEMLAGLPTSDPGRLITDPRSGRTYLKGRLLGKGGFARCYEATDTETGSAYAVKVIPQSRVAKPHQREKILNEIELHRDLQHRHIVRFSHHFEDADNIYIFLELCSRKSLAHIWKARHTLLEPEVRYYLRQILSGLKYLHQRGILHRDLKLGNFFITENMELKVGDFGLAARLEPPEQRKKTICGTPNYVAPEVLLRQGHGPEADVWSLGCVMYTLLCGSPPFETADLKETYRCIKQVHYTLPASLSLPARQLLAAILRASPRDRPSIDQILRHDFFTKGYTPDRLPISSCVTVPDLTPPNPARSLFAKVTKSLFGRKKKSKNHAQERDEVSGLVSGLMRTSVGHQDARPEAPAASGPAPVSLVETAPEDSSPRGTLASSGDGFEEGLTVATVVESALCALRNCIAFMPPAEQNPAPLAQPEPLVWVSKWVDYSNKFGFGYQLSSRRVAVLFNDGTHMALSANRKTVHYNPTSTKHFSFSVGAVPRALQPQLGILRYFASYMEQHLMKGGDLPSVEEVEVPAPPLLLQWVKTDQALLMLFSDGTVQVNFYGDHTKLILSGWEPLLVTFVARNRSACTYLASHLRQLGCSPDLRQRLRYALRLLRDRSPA
# HeLa = experiment: Antiproliferative activity against human HeLa cell assessed as viable cells measured after 2 days by MTS assay; type: functional, cell-based; details: time 2.0 day
# In short: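 HeLa cells, asynchronously growing, seeded at 2000 cells/100 μL in triplicate. Compound added for 24 h, then medium replaced and compound given for another 24 h (48 h continuous). MTS reagent added for 1–4 h at 37 °C, 5% CO2. Absorbance read at 490 nm. Three independent experiments, mean relative signal with s.d.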
# [3] = Drug uptake in Wistar rat administered iv measured after 5 to 30 mins by PET imaging analysis; type: ADME, organism-based; details: in vivo, time 5-30 min
Activity [1],Activity [2],Drug uptake [3],Structure (SMILES),Activity (HeLa)
inactive,inactive,,COC(=O)[C@H](CC(C)C)NC(=O)[C@@H]1CC[C@H]2OCCNC(=O)CC[C@H](NC(=O)c3cc(OCC(C)C)cc(OCC(C)C)c3)C(=O)N[C@@H](CO)C(=O)N[C@@H]([C@@H](C)OP(=O)(O)O)C(=O)N21,Active
,,Not Active,COC(=O)[C@H](CC(C)C)NC(=O)[C@@H]1CCCN1C(=O)[C@@H](NC(=O)[C@H](CO)NC(=O)[C@H](CCC(N)=O)NC(=O)[C@H](CCSC)NC(=O)[C@@H]1CCCN1)[C@@H](C)OP(=O)(O)O (H-PMQS[pT]PL-OMe),
